Data taken from PMC11544174 (Acta Pharmaceutica Sinica. B, 2024).

Columns and labels:
[1] = test system: respiratory syncytial virus (RSV); assay: cytopathic effect; format: cell-based, strain A2; conditions: human respiratory syncytial virus, HEp-2, read-out: IC50 ± SD (50% inhibition concentration), anti-RSV activity
How it was run: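 Host cells were HEp-2 in DMEM with 10% FBS. RSV A2 stock was propagated in HEp-2 and titred by plaque assay. Test compounds were held as 50 mmol/L DMSO stocks at −20 °C and diluted into medium to final concentrations. Ribavirin served as positive control.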

[2] = cytotoxicity; format: cell-based; conditions: human, HEp-2 cells
How it was run: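 HEp-2 cells were grown in DMEM with 10% FBS. Test compounds were held as 50 mmol/L DMSO stocks at −20 °C and diluted into culture medium to final concentrations. Ribavirin served as positive control.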

IC50 [1]: 15 ± 1 µM
SMILES: NC(=O)c1ncn([C@@H]2O[C@H](CO)[C@@H](O)[C@H]2O)n1 [Ribavirin]
CC50 [2]: > 50 µM
